Assay results taken from EPA's CvTdb concentration-time database.

What was measured:
human = experiment: concentration in blood after dosing; negative times count back from the end of exposure; conditions: inhalation
Procedure, shortened: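 Data points giving concentration or amount against time came from published in vivo toxicokinetic studies and from two structured collections. PubMed searching, classifier screening and manual review located the studies. Most points were digitised from plot screenshots using WebPlotDigitizer, the rest were copied from tables, and all keep their reported units.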

rat = experiment: concentration in plasma after dosing; conditions: dosed: propylparaben, oral, male, Wistar

CN1CCCC1=O [N-methyl-2-pyrrolidone]
human, dosed: N-methyl-2-pyrrolidone, male
Conditions | concentration in blood [ng/mL]
0 h, 10 mg/m^3, duration: 8 hr | 470
0.8235 h, 53 mg/m^3, duration: 8 hr | 2010
0.9269 h, 80 mg/m^3, duration: 6 hr 10min | 942
0.9412 h, 10 mg/m^3, duration: 8 hr | 503
0.9412 h, 24 mg/m^3, duration: 8 hr | 701
0.986 h, 10 mg/m^3, duration: 6 hr 10min | 194
0.986 h, 40 mg/m^3, duration: 6 hr 10min | 412
1.824 h, 24 mg/m^3, duration: 8 hr | 492
1.824 h, 53 mg/m^3, duration: 8 hr | 1300
1.882 h, 10 mg/m^3, duration: 8 hr | 244
1.932 h, 10 mg/m^3, duration: 6 hr 10min | 153
1.932 h, 80 mg/m^3, duration: 6 hr 10min | 723
2.109 h, 40 mg/m^3, duration: 6 hr 10min | 346
3.765 h, 10 mg/m^3, duration: 8 hr | 139
3.765 h, 24 mg/m^3, duration: 8 hr | 277
3.765 h, 53 mg/m^3, duration: 8 hr | 757
3.823 h, 40 mg/m^3, duration: 6 hr 10min | 253
3.823 h, 80 mg/m^3, duration: 6 hr 10min | 516
4.06 h, 10 mg/m^3, duration: 6 hr 10min | 146
7.882 h, 53 mg/m^3, duration: 8 hr | 305
7.941 h, 24 mg/m^3, duration: 8 hr | 189
8 h, 10 mg/m^3, duration: 8 hr | 123
18.01 h, 80 mg/m^3, duration: 6 hr 10min | 92.6
18.25 h, 40 mg/m^3, duration: 6 hr 10min | 18.6
18.6 h, 10 mg/m^3, duration: 6 hr 10min | 55.7
19.88 h, 53 mg/m^3, duration: 8 hr | 91.4
19.94 h, 10 mg/m^3, duration: 8 hr | 85.9
19.94 h, 24 mg/m^3, duration: 8 hr | 63.9
145 s, 80 mg/m^3, duration: 6 hr 10min | 1530

human, dosed: N-methyl-2-pyrrolidone, male, during exposure
Conditions | concentration in blood [ng/mL]
-281 s, 40 mg/m^3, duration: 6 hr 10min | 645
-212 s, 24 mg/m^3, duration: 8 hr | 806
-212 s, 53 mg/m^3, duration: 8 hr | 2610
-68 s, 10 mg/m^3, duration: 6 hr 10min | 308
-4.118 h, 53 mg/m^3, duration: 8 hr | 1610
-4 h, 10 mg/m^3, duration: 8 hr | 342
-4 h, 24 mg/m^3, duration: 8 hr | 971
-3.211 h, 80 mg/m^3, duration: 6 hr 10min | 963
-3.034 h, 10 mg/m^3, duration: 6 hr 10min | 182
-3.034 h, 40 mg/m^3, duration: 6 hr 10min | 449

CCCOC(=O)c1ccc(O)cc1 [propylparaben]
concentration in plasma [ng/mL], rat
Conditions | 0.2504 h | 0.5008 h | 0.9984 h | 1.002 h | 2 h | 2.003 h | 4 h | 4.003 h | 297 s
3 mg/kg | 871 | 280 | – | 88.4 | 82.5 | – | – | – | 495
10 mg/kg | 3140 | 1720 | 466 | – | 271 | – | 23.6 | – | 1790
100 mg/kg | 8510 | 7830 | 4220 | – | 2980 | – | 495 | – | 8610
1000 mg/kg | 14100 | 17200 | – | 11500 | – | 9040 | – | 6390 | 15900

CCCCOCCO [2-butoxyethanol]
human, dosed: 2-butoxyethanol, 20 ppm, duration: 2 hr
Conditions | concentration in blood [µM]
0.1474 h | 4.33
0.3298 h | 3.31
0.4842 h | 3.42
0.6526 h | 2.2
1.004 h | 1.41
1.326 h | 1
1.663 h | 1.09
1.986 h | 0.987
25 s | 7.2
227 s | 4.22

human, dosed: 2-butoxyethanol, 20 ppm, duration: 2 hr, during exposure
Conditions | concentration in blood [µM]
-1.916 h | 2.83
-1.832 h | 2.77
-1.677 h | 4.53
-1.34 h | 5.02
-1.018 h | 7.01
-0.6807 h | 7.2
-0.3438 h | 7.4
